Measurements from ChEMBL document CHEMBL3259739, “Synthesis and structure-activity relationship of trisubstituted thiazoles as Cdc7 kinase inhibitors” (Eur J Med Chem, 2014).

Assays:
[1] = biological target: ALK tyrosine kinase receptor (Homo sapiens) (UniProt Q9UM73); experiment: Inhibition of ALK (unknown origin) at 1 uM relative to control; values are per cent of control
[2] = biological target: Mitogen-activated protein kinase kinase kinase 1 (Homo sapiens) (UniProt Q13233); experiment: Inhibition of MAP3K1 (unknown origin) at 1 uM relative to control; values are per cent of control
[3] = biological target: Tyrosine-protein kinase BTK (Homo sapiens) (UniProt Q06187); experiment: Inhibition of BTK (unknown origin) at 1 uM relative to control; values are per cent of control
[4] = biological target: T1, Serine/threonine-protein kinase TAO2 (Homo sapiens) (UniProt Q9UL54); experiment: Inhibition of TAOK2 (unknown origin) at 1 uM relative to control; conditions: values are per cent of control
T1 sequence (whole entry): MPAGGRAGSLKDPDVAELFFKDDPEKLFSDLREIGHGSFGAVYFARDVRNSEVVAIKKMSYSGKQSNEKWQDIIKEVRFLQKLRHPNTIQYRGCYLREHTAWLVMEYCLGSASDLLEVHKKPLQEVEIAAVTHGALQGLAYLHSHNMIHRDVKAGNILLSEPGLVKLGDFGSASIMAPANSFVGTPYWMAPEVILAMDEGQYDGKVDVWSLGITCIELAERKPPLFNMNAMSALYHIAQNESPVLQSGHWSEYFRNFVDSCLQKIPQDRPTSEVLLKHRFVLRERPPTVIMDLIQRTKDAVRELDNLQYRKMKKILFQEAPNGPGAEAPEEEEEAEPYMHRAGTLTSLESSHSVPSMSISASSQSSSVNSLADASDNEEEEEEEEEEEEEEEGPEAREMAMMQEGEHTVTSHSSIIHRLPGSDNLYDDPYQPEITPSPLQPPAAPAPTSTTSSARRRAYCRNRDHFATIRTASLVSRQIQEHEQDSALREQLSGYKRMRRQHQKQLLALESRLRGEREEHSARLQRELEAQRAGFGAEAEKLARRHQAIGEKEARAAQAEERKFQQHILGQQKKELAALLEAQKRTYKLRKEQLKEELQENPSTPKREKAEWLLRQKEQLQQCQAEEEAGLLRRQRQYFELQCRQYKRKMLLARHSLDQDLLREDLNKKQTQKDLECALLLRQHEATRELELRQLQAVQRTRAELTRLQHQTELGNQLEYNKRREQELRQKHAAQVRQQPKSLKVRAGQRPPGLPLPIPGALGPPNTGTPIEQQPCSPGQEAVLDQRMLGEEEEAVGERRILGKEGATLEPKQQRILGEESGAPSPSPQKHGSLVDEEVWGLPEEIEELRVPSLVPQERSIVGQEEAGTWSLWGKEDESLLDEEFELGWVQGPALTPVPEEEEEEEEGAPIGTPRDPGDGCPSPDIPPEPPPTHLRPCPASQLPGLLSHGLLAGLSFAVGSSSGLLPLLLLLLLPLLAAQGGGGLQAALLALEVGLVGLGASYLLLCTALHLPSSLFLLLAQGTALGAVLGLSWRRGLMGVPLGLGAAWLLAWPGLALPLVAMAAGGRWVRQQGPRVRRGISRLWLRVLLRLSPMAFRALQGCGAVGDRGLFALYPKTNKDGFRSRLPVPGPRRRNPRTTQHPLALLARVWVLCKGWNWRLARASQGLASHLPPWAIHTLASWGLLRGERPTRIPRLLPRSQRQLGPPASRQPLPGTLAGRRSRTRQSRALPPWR
In short: (§1)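 KinomeSCAN competitive binding panel of 100 kinases; compounds tested at 1 µM in duplicate; read-out is percent […] control.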

[5] = biological target: T2, Mitogen-activated protein kinase 12 (Homo sapiens) (UniProt P53778); experiment: Inhibition of p38-gamma (unknown origin) at 1 uM relative to control; values are per cent of control
T2 sequence (whole entry): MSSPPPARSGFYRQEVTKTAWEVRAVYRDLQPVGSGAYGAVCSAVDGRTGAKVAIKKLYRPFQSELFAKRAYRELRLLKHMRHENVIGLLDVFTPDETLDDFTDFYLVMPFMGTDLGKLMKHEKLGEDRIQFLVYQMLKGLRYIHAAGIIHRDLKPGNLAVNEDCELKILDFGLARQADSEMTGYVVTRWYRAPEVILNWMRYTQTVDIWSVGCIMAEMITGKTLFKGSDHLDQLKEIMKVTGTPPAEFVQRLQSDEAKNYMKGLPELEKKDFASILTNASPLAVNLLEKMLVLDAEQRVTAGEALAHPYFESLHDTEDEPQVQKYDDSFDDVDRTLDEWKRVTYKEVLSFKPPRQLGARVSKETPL

[6] = biological target: T3, Mitogen-activated protein kinase kinase kinase 7 (Homo sapiens) (UniProt O43318); experiment: Inhibition of TAK1 (unknown origin) at 1 uM relative to control; conditions: values are per cent of control
T3 sequence (whole entry): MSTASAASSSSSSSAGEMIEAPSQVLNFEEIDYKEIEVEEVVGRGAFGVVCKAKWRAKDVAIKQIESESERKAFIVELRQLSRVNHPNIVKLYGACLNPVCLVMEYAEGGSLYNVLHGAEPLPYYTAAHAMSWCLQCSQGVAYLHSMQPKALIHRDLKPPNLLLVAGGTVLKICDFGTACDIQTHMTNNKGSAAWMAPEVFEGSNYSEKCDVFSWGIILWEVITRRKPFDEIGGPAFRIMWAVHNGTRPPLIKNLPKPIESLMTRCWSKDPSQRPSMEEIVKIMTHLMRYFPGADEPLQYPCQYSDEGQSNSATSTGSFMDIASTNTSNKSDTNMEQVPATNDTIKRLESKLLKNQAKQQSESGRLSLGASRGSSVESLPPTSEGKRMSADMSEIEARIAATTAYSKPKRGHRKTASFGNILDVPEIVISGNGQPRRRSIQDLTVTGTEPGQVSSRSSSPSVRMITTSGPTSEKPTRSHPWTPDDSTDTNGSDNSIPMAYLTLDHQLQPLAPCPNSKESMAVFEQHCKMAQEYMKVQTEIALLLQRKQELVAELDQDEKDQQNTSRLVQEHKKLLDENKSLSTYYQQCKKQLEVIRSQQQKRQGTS
In short: as §1

[7] = biological target: Glycogen synthase kinase-3 beta (Homo sapiens) (UniProt P49841); experiment: Inhibition of GSK3B (unknown origin) at 1 uM relative to control; values are per cent of control
[8] = biological target: Protein-tyrosine kinase 6 (Homo sapiens) (UniProt Q13882); experiment: Inhibition of BRK (unknown origin) at 1 uM relative to control; values are per cent of control
[9] = biological target: Dual specificity protein kinase CLK1 (Homo sapiens) (UniProt P49759); experiment: Inhibition of CLK1 (unknown origin) at 1 uM relative to control; values are per cent of control
[10] = biological target: Serine/threonine-protein kinase mTOR (Homo sapiens) (UniProt P42345); experiment: Inhibition of MTOR (unknown origin) at 1 uM relative to control; values are per cent of control

Tyrosine-protein kinase BTK (Homo sapiens), sequence (Q06187 whole entry): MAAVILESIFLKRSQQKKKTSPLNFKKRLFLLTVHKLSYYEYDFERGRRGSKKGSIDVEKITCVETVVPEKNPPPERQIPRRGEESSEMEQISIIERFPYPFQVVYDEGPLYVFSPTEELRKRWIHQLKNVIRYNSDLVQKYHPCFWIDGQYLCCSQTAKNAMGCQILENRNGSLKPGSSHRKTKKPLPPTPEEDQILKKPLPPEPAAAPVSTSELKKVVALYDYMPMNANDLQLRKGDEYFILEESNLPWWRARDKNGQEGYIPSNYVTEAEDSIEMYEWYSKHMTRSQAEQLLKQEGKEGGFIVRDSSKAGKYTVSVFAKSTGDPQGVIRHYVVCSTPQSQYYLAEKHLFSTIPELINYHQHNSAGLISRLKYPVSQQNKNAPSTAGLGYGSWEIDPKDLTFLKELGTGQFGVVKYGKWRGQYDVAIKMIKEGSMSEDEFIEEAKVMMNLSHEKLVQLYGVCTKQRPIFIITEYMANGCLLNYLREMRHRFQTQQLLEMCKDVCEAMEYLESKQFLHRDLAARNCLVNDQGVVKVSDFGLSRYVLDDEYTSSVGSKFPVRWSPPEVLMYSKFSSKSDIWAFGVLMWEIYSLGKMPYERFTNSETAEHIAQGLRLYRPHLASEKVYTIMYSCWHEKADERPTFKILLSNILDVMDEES
Mitogen-activated protein kinase kinase kinase 1 (Homo sapiens), sequence (Q13233 whole entry): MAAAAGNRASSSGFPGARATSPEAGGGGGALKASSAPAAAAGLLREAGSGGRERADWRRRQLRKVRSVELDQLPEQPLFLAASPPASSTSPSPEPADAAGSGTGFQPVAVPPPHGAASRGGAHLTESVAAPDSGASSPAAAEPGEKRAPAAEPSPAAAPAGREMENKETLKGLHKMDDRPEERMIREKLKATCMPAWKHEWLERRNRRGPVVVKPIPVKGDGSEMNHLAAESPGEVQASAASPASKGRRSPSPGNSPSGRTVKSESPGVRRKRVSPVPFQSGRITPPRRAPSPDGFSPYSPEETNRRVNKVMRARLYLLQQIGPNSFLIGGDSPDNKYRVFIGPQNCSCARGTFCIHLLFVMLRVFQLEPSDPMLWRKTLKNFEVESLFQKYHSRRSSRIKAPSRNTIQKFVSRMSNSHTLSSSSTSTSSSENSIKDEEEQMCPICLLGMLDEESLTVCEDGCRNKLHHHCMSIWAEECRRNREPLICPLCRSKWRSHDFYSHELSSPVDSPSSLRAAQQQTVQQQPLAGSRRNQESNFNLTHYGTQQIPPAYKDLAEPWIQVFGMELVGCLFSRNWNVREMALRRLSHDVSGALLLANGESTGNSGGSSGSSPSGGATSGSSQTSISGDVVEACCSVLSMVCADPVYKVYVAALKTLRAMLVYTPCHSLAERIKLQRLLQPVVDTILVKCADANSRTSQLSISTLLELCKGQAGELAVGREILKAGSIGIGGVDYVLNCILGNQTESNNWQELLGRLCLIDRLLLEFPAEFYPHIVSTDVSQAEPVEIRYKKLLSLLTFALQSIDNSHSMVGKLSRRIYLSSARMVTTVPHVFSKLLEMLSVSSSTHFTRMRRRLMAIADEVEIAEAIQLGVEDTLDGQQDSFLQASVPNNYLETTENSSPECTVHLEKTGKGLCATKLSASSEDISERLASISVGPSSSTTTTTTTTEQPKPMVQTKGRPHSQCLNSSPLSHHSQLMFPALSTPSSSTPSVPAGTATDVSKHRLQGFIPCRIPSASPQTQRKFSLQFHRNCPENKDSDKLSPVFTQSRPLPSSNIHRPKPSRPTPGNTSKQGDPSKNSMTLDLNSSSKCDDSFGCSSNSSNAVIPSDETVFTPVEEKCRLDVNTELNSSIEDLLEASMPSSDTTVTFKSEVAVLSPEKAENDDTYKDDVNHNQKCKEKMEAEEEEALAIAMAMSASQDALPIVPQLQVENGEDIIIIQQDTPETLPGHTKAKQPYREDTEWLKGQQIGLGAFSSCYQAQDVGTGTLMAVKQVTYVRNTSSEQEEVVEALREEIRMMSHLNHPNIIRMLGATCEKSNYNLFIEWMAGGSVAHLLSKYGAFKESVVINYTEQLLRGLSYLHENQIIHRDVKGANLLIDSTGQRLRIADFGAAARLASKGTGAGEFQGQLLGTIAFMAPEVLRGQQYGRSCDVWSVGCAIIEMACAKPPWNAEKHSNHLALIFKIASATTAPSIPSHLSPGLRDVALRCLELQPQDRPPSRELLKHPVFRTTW
Protein-tyrosine kinase 6 (Homo sapiens), sequence (Q13882 whole entry, looked up): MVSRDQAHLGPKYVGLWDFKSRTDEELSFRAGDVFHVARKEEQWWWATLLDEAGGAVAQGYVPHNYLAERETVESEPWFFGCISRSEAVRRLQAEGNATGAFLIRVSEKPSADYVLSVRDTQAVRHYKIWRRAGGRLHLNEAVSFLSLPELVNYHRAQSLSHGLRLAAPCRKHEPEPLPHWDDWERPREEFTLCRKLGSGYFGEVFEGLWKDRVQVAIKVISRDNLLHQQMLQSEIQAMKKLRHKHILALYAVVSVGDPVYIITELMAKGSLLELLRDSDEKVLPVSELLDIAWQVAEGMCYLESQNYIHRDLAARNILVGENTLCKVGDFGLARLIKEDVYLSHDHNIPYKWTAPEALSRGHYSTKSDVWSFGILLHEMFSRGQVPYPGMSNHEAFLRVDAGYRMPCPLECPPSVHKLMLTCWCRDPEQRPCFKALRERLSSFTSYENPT
Dual specificity protein kinase CLK1 (Homo sapiens), sequence (P49759 whole entry, looked up): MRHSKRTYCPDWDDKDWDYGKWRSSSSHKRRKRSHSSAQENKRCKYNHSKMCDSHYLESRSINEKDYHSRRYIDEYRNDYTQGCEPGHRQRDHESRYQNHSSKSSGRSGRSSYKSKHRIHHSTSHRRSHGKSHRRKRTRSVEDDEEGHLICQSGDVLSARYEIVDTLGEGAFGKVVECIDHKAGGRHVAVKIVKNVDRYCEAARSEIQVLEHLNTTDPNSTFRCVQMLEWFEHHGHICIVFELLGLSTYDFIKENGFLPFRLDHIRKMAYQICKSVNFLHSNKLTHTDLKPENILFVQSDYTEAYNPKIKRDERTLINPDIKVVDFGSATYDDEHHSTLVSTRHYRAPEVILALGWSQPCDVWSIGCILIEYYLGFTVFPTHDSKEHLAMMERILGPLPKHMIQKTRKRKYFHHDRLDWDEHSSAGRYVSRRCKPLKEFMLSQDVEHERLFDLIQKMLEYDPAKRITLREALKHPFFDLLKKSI
Glycogen synthase kinase-3 beta (Homo sapiens), sequence (P49841 whole entry, looked up): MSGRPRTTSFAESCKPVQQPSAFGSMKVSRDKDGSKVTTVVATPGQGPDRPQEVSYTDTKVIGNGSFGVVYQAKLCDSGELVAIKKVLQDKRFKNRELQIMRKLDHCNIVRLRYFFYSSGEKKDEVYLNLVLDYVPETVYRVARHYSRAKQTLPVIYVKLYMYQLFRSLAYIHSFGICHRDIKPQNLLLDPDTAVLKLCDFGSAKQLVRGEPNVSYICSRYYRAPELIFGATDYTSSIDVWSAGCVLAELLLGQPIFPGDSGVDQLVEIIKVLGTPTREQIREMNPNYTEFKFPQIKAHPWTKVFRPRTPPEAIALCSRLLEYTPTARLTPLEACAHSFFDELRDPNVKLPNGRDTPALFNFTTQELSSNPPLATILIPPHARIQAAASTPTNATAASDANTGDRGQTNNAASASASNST

Row | residual activity [1] [%] | residual activity [2] [%] | residual activity [3] [%] | residual binding, % of control [4] [%] | residual activity [5] [%] | residual binding, % of control [6] [%] | residual activity [7] [%] | residual activity [8] [%] | residual activity [9] [%] | residual activity [10] [%] | Structure (SMILES)
1 | 86 | 85 | 92 | 100 | 100 | 65 | 100 | 94 | 90 | 93 | CCOC(=O)c1sc(-c2ccncc2)nc1O
2 | 63 | 93 | 76 | 25 | 91 | 49 | 6.8 | 80 | 2.3 | 74 | COc1ccc(-c2nc(-c3ccnc(N)n3)sc2C(N)=O)c(Cl)c1

Row | Structure (SMILES) | residual activity [1] [%] | residual activity [2] [%] | residual activity [3] [%] | residual binding, % of control [4] [%] | residual activity [5] [%] | residual binding, % of control [6] [%] | residual activity [7] [%] | residual activity [8] [%] | residual activity [9] [%] | residual activity [10] [%]
3 | NC(=O)c1sc(-c2ccnc(N)n2)nc1-c1ccc(Cl)cc1Cl | 100 | 97 | 75 | 55 | 65 | 34 | 6.4 | 68 | 1.3 | 93
